Paper PMC4261236 (Journal of Medicinal Chemistry, 2014)

What was measured:
[1] = test system: sstr2-transfected HCT116 cells; assay: Cell internalization assay; assay type: cell-based, Human; conditions: for maximum internalized tracer: after 2 h at 37 °C, 4 nM tracer
How it was run: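 sstr2-transfected HCT116 cells (Iscove's, 10% FBS, 1 mM Zeocin) in 12-well plates with 64Cu-labelled tracer at 4 nM final (labelled at >98% yield, used without purification). Surface-bound and internalized activity gamma-counted at 15, 30, 60, 120 and 240 min. Nonspecific binding from 1000-fold excess Y3-TATE. Values normalized to added activity and to BCA protein (%ID/mg).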

[2] = Biodistribution in tumor-bearing mice; assay type: in vivo; conditions: mouse, liver, intravenous, 1.85 MBq
[3] = test system: sstr2-transfected HCT116 tumor-bearing female nu/nu mice; assay: Biodistribution in tumor-bearing mice; assay type: in vivo; conditions: for blood clearance (in words): 1 to 4 h p.i.; for tumor uptake blocked by co-injected Y3-TATE: 4 h p.i., 20 μg Y3-TATE co-injected
[4] = test system: sstr2-transfected HCT116 tumor-bearing mice; assay: Small animal PET/CT imaging; assay type: in vivo; conditions: 2 h p.i.; for tumor SUV: PET/CT; for tumor SUV, blocked: unlabeled Y3-TATE co-injected to block

| Compound | maximum internalized tracer [1] | tissue uptake at 24 h [2] | blood clearance (in words) [3] | liver uptake (in words) ([3]; 1 h p.i.) | tumor uptake blocked by co-injected Y3-TATE [3] | tumor SUV [4] | tumor SUV, blocked [4] | tumor-to-blood ratio (in words) ([3]; 1, 4 and 24 h p.i.) | tumor uptake (in words) ([3]; 4 and 24 h p.i.) | internalization (in words) ([1]; 37 °C, up to 4 h) | liver uptake (in words) ([3]; 4 and 24 h p.i.) |
| --- | --- | --- | --- | --- | --- | --- | --- | --- | --- | --- | --- |
| C[C@@H](O)[C@H](NC(=O)[C@@H]1CSSC[C@H](NC(=O)[C@@H](Cc2ccccc2)NC(=O)CCCCCn2nnc3c2-c2ccccc2N(C(=O)CCNC(=O)CN2CCCN4CCN(CCCN(CP(=O)(O)O)CC4)CC2)Cc2ccccc2-3)C(=O)N[C@@H](Cc2ccc(O)cc2)C(=O)N[C@H](Cc2c[nH]c3ccccc23)C(=O)N[C@@H](CCCCN)C(=O)N[C@@H]([C@@H](C)O)C(=O)N1)C(=O)O (single isomer, unassigned) [^64Cu-AP-1, ^64Cu-CB-TE1A1P–DBCO–Y3-TATE, metal not drawn] | 45 ± 3 %ID/mg | < 1 %ID/g | significantly slower than the blood clearance of ^64Cu-1A1P | significantly higher than that of ^64Cu-KP-1 and ^64Cu-1A1P | 63% | 4.6 ± 0.8 | 0.47 ± 0.18 | – | – | – | – |
| C[C@@H](O)[C@H](NC(=O)[C@@H]1CSSC[C@H](NC(=O)[C@@H](Cc2ccccc2)NC(=O)CCCCCn2nnc3c2-c2ccccc2N(C(=O)CCNC(=O)CN2CCCN4CCN(CCCN(CP(=O)(O)O)CC4)CC2)Cc2ccccc2-3)C(=O)N[C@@H](Cc2ccc(O)cc2)C(=O)N[C@H](Cc2c[nH]c3ccccc23)C(=O)N[C@@H](CCCCN)C(=O)N[C@@H]([C@@H](C)O)C(=O)N1)C(=O)O (single isomer, unassigned) [^64Cu-AP-2, ^64Cu-CB-TE1A1P–DBCO–Y3-TATE, metal not drawn] | 73 ± 7 %ID/mg | – | – | – | – | – | – | – | – | – | – |
| ^64Cu-CB-TE1A1P–Y3-TATE [^64Cu-1A1P] | – | – | – | – | 95% | 2.8 ± 0.4 | 0.19 ± 0.02 | significantly higher than both ^64Cu-AP-1 and ^64Cu-KP-1 at all time points | significantly higher tumor uptake than ^64Cu-KP-1 and ^64Cu-AP-1 | – | – |
| C[C@@H](O)[C@H](NC(=O)[C@@H]1CSSC[C@H](NC(=O)[C@@H](Cc2ccccc2)NC(=O)CCCCCn2nnc3c2-c2ccccc2N(C(=O)CCNC(=O)CN2CCCN4CCN(CCCN(CP(=O)(O)O)CC4)CC2)Cc2ccccc2-3)C(=O)N[C@@H](Cc2ccc(O)cc2)C(=O)N[C@H](Cc2c[nH]c3ccccc23)C(=O)N[C@@H](CCCCN)C(=O)N[C@@H]([C@@H](C)O)C(=O)N1)C(=O)O (single isomer, unassigned) [^64Cu-AP-3, ^64Cu-CB-TE1A1P–DBCO–Y3-TATE, metal not drawn] | – | – | – | – | – | – | – | – | – | slower internalization which was not saturated after 4 h | – |
| C[C@@H](O)[C@H](NC(=O)[C@@H]1CSSC[C@H](NC(=O)[C@@H](Cc2ccccc2)NC(=O)CCCCCn2nnc3c2-c2ccccc2N(C(=O)CCNC(=O)CCOCCOCCOCCOCCOCCC(=O)NCCCCC(C(=O)O)N2CCCN4CCN(CCCN(CP(=O)(O)O)CC4)CC2)Cc2ccccc2-3)C(=O)N[C@@H](Cc2ccc(O)cc2)C(=O)N[C@H](Cc2c[nH]c3ccccc23)C(=O)N[C@@H](CCCCN)C(=O)N[C@@H]([C@@H](C)O)C(=O)N1)C(=O)O (some centres unmarked) [^64Cu-KP-1, ^64Cu-CB-TE1K1P–PEG4–DBCO–Y3-TATE, metal not drawn] | – | < 1 %ID/g | significantly slower than the blood clearance of ^64Cu-1A1P | – | 84% | 3.2 ± 0.2 | 0.21 ± 0.06 | – | – | – | lower uptake in the liver than ^64Cu-AP-1 and ^64Cu-1A1P |
